Experimental data taken from PubChem BioAssay AID652260 (The Scripps Research Institute Molecular Screening Center, 2013).
Among all 3,500 compounds or so, about 1,000 (29%) were called active. A selection follows. Values without a mark were called inactive.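 The calls were made as follows: active = activation above its plate's cutoff, the mean activation of tested wells plus 3 SD (cut at about 7.9% in these data); inactive = the rest.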

test: BRM-dependent MMTV reporter reactivation – cell-based, luminescence, triplicate, confirmation (AID 652260); conditions: MG213 cells, MMTV-luciferase with dexamethasone, overnight, at 9.1 µM, stronger effect = higher value, DMSO wells 0%, reference activator 100%, MG213 cells expressing E1A, Rb sequestered
How it was run: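 Assay system: MG213 MMTV-luciferase reporter cells; Quantity: 600 cells in each well; Incubation: compound exposure 24 h at 37 °C after 1-day dexamethasone priming; Read-out basis: % activation relative to DMSO and positive-control wells; Measured by: OneGlo luminescence, 15 min room-temperature incubation; Benchmarks: DMSO wells as low control, reference activator compound as high.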

Question: With CCOC(=O)c1sc2nc(CSc3ccccc3)[nH]c(=O)c2c1C as the molecule, how does the activation read?
Answer: -0.16%

Question: With CCCCNC(=O)C1CCC(CNS(=O)(=O)c2ccc(NC(C)=O)cc2)CC1 (stereo not drawn) as the molecule, how does the activation read?
Answer: -3.14%

Question: Which activation does the source give for C/C(CC(=O)NC(C)(C)C)=N\NC(=O)c1ccco1 here?
Answer: 5.29%

Question: For O=C(O)c1cccc(N=NN2CCCCCC2)c1, which activation is on record?
Answer: 12.5% (active)

Question: With CC(C)C[C@H]1CNC(=O)C(=O)N1C[C@H]1CCCN1C[C@H](Cc1ccc(O)cc1)N1C[C@H](CC(C)C)N(CC2CCCCCC2)C(=O)C1=O as the molecule, how does the activation read?
Answer: -0.79%

Question: With O=C(CSc1nc2ccccc2[nH]1)c1cccs1 as the molecule, how does the activation read?
Answer: 2.82%

Question: With CCC1CCC/C1=N\NC(=O)c1ccc(Cl)cc1 (stereo not drawn) as the molecule, how does the activation read?
Answer: 2.31%

Question: Which activation does the source give for Cc1ccnc(Nc2nc3ccccc3s2)n1 here?
Answer: 10% (active)

Question: With CN(C)CCNC(=O)c1cccc(-c2cnc3c(NC=O)cc(-c4cccc(C(F)(F)F)c4)cn23)c1 as the molecule, how does the activation read?
Answer: -12.7%

Question: Which activation does the source give for COCC(C)n1c(SCc2ccc(C(=O)OC)o2)nc2ccccc2c1=O (stereo not drawn) here?
Answer: 0.09%

Question: For O=C(Nc1cc(=O)[nH]c2ncnn12)c1ccccc1Cl, which activation is on record?
Answer: 3.68%

Question: With CCOC(=O)Nc1ccc(NC(=O)OCC)cc1 as the molecule, how does the activation read?
Answer: -0.46%

Question: Which activation does the source give for COc1ccc(/C(N)=N/OC(=O)Oc2ccccc2)cc1 here?
Answer: -2.89%

Question: With O=C(CCCCCn1c(=S)[nH]c2ccsc2c1=O)NC1CCCCC1 as the molecule, how does the activation read?
Answer: 1.02%

Question: For Cc1cc(C(=O)NNC(=S)Nc2ccccc2C)cs1, which activation is on record?
Answer: 3.37%

Question: For C1=C(CCNc2ncnc3c2cnn3-c2ccccc2)CCCC1, which activation is on record?
Answer: 3.15%

Question: For O=C(c1cccs1)C1C(c2ccc(Br)cc2)NC(=S)NC1(O)C(F)(F)F (stereo not drawn), which activation is on record?
Answer: 5.35%

Question: With Cc1ccc(C(=O)CSc2ccccc2C(=O)O)cc1 as the molecule, how does the activation read?
Answer: 16.1% (active)

Question: With CC(C)Cc1nnc(NC(=O)CCNC(=O)c2ccccc2Cl)s1 as the molecule, how does the activation read?
Answer: -0.13%

Question: Which activation does the source give for Oc1cccc2ccc(/C=C/c3ccc(Br)s3)nc12 here?
Answer: 12.9% (active)

Question: With CCCCc1ccc(NC(=S)N2CCCC(CO)C2)cc1 (stereo not drawn) as the molecule, how does the activation read?
Answer: 6.12%

Question: For O=C(Nc1ccc2nccnc2c1)c1ccco1, which activation is on record?
Answer: 5.96%

Question: For Cc1cc(=O)[nH]c(N/N=C/c2ccc3c(c2)OCCO3)n1, which activation is on record?
Answer: 7.09%

Question: For CN1CCN(CCCNC(=O)c2ccc(/C=C3\Oc4ccccc4N(Cc4ccc(Cl)cc4)C3=O)cc2)CC1, which activation is on record?
Answer: 3.44%

Question: For Cc1ccc(C(=O)Nc2nc3ccc(Cl)cc3s2)o1, which activation is on record?
Answer: 3.69%

Question: For COC(=O)c1sc(-c2ccc(C(C)(C)C)cc2)cc1NC(=O)/C=C/C(=O)O, which activation is on record?
Answer: -3.23%

Question: For COc1ccc(-c2cc(-c3ccc(N)cc3)nc(N)c2C#N)cc1OC, which activation is on record?
Answer: -1.93%

Question: With COC(=O)C1C(=O)c2c([nH]c(C(=O)OCCSC)c2C)CC1C (stereo not drawn) as the molecule, how does the activation read?
Answer: 6.36%

Question: With CC(C)(C)c1ccc(NC(=O)NCc2ccco2)cc1 as the molecule, how does the activation read?
Answer: 14.5% (active)

Question: With CN(C)c1nc(=Nc2cccc(Cl)c2)ss1 as the molecule, how does the activation read?
Answer: -15.3%

Question: For CCc1cc2c(=O)c(-c3ccon3)c(N)oc2cc1OC, which activation is on record?
Answer: 14% (active)

Question: With CCc1c(C)c2ccc(OC3CCCCC3=O)cc2oc1=O (stereo not drawn) as the molecule, how does the activation read?
Answer: 12.2% (active)

Question: For O=C(Nc1nnc(CCc2ccccc2)s1)C1CCCO1 (stereo not drawn), which activation is on record?
Answer: 1.02%

Question: For O=C(NCc1ccccn1)c1cnc2sccn2c1=O, which activation is on record?
Answer: 1.34%

Question: With COc1ccc(CC2c3cc(OC)c(OC)cc3CC[N+]2(C)CCC(=O)OCCCCCOC(=O)CC[N+]2(C)CCc3cc(OC)c(OC)cc3C2Cc2ccc(OC)c(OC)c2)cc1OC (stereo not drawn) as the molecule, how does the activation read?
Answer: 8.77% (active)

Question: Which activation does the source give for CC(=O)Oc1ccc(C(=O)Nc2nccs2)cc1 here?
Answer: 6.25%

Question: Which activation does the source give for O=[N+]([O-])c1ccc2c(c1)Nc1nc3ccccc3nc1N2 here?
Answer: 24.9% (active)

Question: For CCc1ccc(NC2Nc3cc(C)nn3S2)cc1 (stereo not drawn), which activation is on record?
Answer: 8.74% (active)

Question: With COc1cccc(-c2nc3cc(C)ccc3o2)c1 as the molecule, how does the activation read?
Answer: 7.4%

Question: Which activation does the source give for COc1ccc(/C=C/C(=O)Nc2ccc(C34CC5CC(CC(O)(C5)C3)C4)cc2)cc1OC here?
Answer: 15.3% (active)

Question: Which activation does the source give for CC(=O)Nc1ccc(Nc2c3ccccc3nc3ccccc23)cc1 here?
Answer: 43% (active)

Question: For Cc1ccc(C(=O)NNC(=O)c2cccs2)cc1, which activation is on record?
Answer: 1.93%

Question: Which activation does the source give for Cc1ccc(-c2c(C)n([O-])c3c([n+]2=O)CCC3)cc1 here?
Answer: 6.67%

Question: With C=CC(=O)OCCOCCOCCOCCOC(=O)C=C as the molecule, how does the activation read?
Answer: 7.95% (active)

Question: Which activation does the source give for O=C(Nc1cccc([N+](=O)[O-])c1)N1CCc2ccccc2C1 here?
Answer: 5.56%

Question: With CC1(C)CC(=O)C=C(NCCCNC2CCCCC2)C1 as the molecule, how does the activation read?
Answer: -0.17%

Question: For Cc1cc(-n2cnc(-c3cn(C)nc3C)n2)no1, which activation is on record?
Answer: 3.17%

Question: With CC(=O)c1cccc(-c2cnc3c(NC=O)cc(-c4ccc(N5CCN(C)CC5)cc4)cn23)c1 as the molecule, how does the activation read?
Answer: 16.5% (active)

Question: For O=C(NC1CCCC1)C(=O)c1c[nH]c2ccccc12, which activation is on record?
Answer: 4.82%

Question: For Cc1cc(C)n2nc(CNS(=O)(=O)c3c(F)c(F)c(F)c(F)c3F)nc2n1, which activation is on record?
Answer: 19.1% (active)

Question: With O=C(N[C@H]1CC[C@H](CC(=O)N2CCCCC2)O[C@@H]1CO)c1cccc(F)c1 as the molecule, how does the activation read?
Answer: 0.05%

Question: For Cc1c(NC(=O)CSc2cccc3cccnc23)c(=O)n(-c2ccccc2)n1C, which activation is on record?
Answer: -8.3%

Question: For CC1CCCCC1NC(=O)CN1CCC(O)(c2ccc3c(c2)OCO3)CC1 (stereo not drawn), which activation is on record?
Answer: -0.84%

Question: Which activation does the source give for Cc1ccc(N/C=C/C(=O)c2ccccc2)cc1C here?
Answer: 0.64%

Question: With COC(=O)c1ccc(/C=C2/C(=O)Oc3ccccc32)cc1 as the molecule, how does the activation read?
Answer: -2.13%

Question: For O=C(OCC(=O)c1cccs1)C1=COCCO1, which activation is on record?
Answer: 8.33% (active)

Question: With Cc1cc2oc3ccc(NCCC4CCCN4C)cc3c(=O)c2cc1C (stereo not drawn) as the molecule, how does the activation read?
Answer: 5.48%

Question: With CC(=O)Nc1cc(-c2ccc(N3CCN(C)CC3)cc2)cn2c(-c3ccc(F)cc3)cnc12 as the molecule, how does the activation read?
Answer: 17.5% (active)

Question: Which activation does the source give for Cn1c2ccc(F)cc2c2nnc(NN)nc21 here?
Answer: -1.11%

Question: For COc1ccccc1OCC(=O)O/N=C(\N)c1ccccn1, which activation is on record?
Answer: 10.6% (active)

Question: With CCNC(=S)N1CCN(c2ncccn2)CC1 as the molecule, how does the activation read?
Answer: -2.06%

Question: Which activation does the source give for O=C(Cn1ncc(N2CCCC2)c(Br)c1=O)c1ccc(Cl)cc1 here?
Answer: 3.52%

Question: For COc1ccc(Cn2c(C)c(C)c(C#N)c2NC(=O)Nc2ccc(F)cc2)cc1, which activation is on record?
Answer: 4.61%

Question: With COc1ccc(S(=O)(=O)NC(C)C(=O)N2CCCCCC2)cc1 (stereo not drawn) as the molecule, how does the activation read?
Answer: -2.64%

Question: For NS(=O)(=O)c1ccccc1NC(=O)c1c(O)c2ccccc2[nH]c1=O, which activation is on record?
Answer: 12.1% (active)

Question: For COCn1c(COc2ccccc2)nc2ccccc21, which activation is on record?
Answer: 8.62% (active)

Question: Which activation does the source give for CC1CCCCN1C(=S)NCc1ccccc1 (stereo not drawn) here?
Answer: 0.99%

Question: Which activation does the source give for CCOC(=O)C(C)n1cnc2c(nnn2-c2cccc(OC)c2)c1=O (stereo not drawn) here?
Answer: 4.29%

Question: With O=C(c1cc(-c2ccccc2O)on1)N1CCCC1 as the molecule, how does the activation read?
Answer: 1.4%

Question: Which activation does the source give for Cc1nc(-c2nnc(SCC(=O)Nc3cc(C(F)(F)F)cc(C(F)(F)F)c3)n2C)cs1 here?
Answer: -3.07%

Question: For COc1cccc(C(=O)Nc2nc3ccc(S(C)(=O)=O)cc3s2)c1, which activation is on record?
Answer: 2.8%

Question: Which activation does the source give for Cn1cccc1/C=N/NC(=O)c1ccc(OC(F)(F)C(F)F)cc1 here?
Answer: 3.85%

Question: For Cc1ccsc1C(=O)N/N=C/c1ccc([N+](=O)[O-])cc1, which activation is on record?
Answer: 6.1%
